From PubChem BioAssay AID624399 (The Scripps Research Institute Molecular Screening Center, 2012)
Active and inactive are the calls of the source.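 The calls were made as follows: active = increase in reporter activity of 20% or more; inactive = increase below 20%, or a negative response.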

Tested on: BG1Luc4E2 cells, ERE-luciferase luminescence, 24 h
Assay: estrogenic induction of ERE reporter expression – BG1Luc4E2 ovarian carcinoma cells, luminescence, counter-screen for AHR activator project, late-stage follow-up (AID 624399)
Settings: at 10 µM; active compounds read high
Method in brief: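 Doses: Single test concentration of 10 µM per compound | Material: BG1Luc4E2 cells, firefly luciferase reporter under two synthetic EREs | Measured by: Firefly luciferase luminescence measured after cell lysis | Timing: 5-day estrogen depletion, then 24 h compound exposure at 37 °C | Read-out basis: Maximum % reporter activation | Medium: Phenol red-free DMEM with charcoal-stripped serum, estrogen-depleted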

Structure (SMILES): Cc1ccnc(NC(=O)CSc2nc3ccccc3s2)c1
- activation: -3.7% (inactive)

Structure (SMILES): CCOc1ccccc1NC(=O)c1ccc(C(=O)Nc2ccccc2OCC)nc1
- activation: -2.8% (inactive)

Structure (SMILES): O=C(CSc1nc(-c2ccc(F)cc2)cs1)Nc1ccccn1
- activation: 1% (inactive)

Structure (SMILES): Cc1cc(Nc2ccc(F)cc2)nc(N)n1
- activation: -2.7% (inactive)

Structure (SMILES): CCOC(=O)c1c(C)nn(-c2cc(Cl)ccc2Cl)c1C
- activation: -3.3% (inactive)

Structure (SMILES): COc1ccc(Nc2cc(Cl)nc(N)n2)cc1
- activation: 2.2% (inactive)

Structure (SMILES): Cc1ccc(-c2cc(-c3ccc(Cl)cc3)n[nH]2)c(O)c1
- activation: 3.2% (inactive)

Structure (SMILES): COc1ccc(Cl)cc1NC(=O)c1ccc(C(=O)Nc2cc(Cl)ccc2OC)nc1
- activation: -3.6% (inactive)

Structure (SMILES): Cc1cccc(NC(=O)c2cc(-c3ccc(C)cc3O)n[nH]2)c1
- activation: 1.8% (inactive)

Structure (SMILES): COc1ccc(Nc2cc(Cl)nc(N)n2)cc1OC
- activation: 13.6% (inactive)

Structure (SMILES): Cc1cccc(C)c1NC(=O)c1ccc(C(=O)Nc2c(C)cccc2C)nc1
- activation: -5.1% (inactive)

Structure (SMILES): COc1ccc(O)c(-c2cc(-c3cccs3)[nH]n2)c1
- activation: -3% (inactive)

Structure (SMILES): CN(Cc1cc(-c2cccs2)n[nH]1)Cc1coc2ccccc2c1=O
- activation: -2.6% (inactive)

Structure (SMILES): Cc1cc(Br)cc(C)c1Nc1ccnc(Nc2ccc(C#N)cc2)n1
- activation: -3.5% (inactive)

Structure (SMILES): O=C(CSc1nc2ccccc2s1)Nc1ccccn1
- activation: -1% (inactive)

Structure (SMILES): Cc1ccc(-c2cc(-c3ccc(F)cc3)n[nH]2)c(O)c1
- activation: 5.8% (inactive)

Structure (SMILES): Cc1ccc(O)c(-c2cc(-c3ccccc3Cl)[nH]n2)c1
- activation: 11.6% (inactive)

Structure (SMILES): Nc1nc(Cl)cc(Nc2ccc(Oc3ccccc3)cc2)n1
- activation: 3.3% (inactive)

Structure (SMILES): O=C(CSc1nc2ccccc2s1)Nc1ccc(Cl)cn1
- activation: -2% (inactive)

Structure (SMILES): Cc1csc(SCC(=O)Nc2ccccn2)n1
- activation: -2.6% (inactive)

Structure (SMILES): COc1ccc(NC(=O)c2ccc(C(=O)Nc3ccc(OC)cc3OC)nc2)c(OC)c1
- activation: -0.5% (inactive)

Structure (SMILES): Cc1ccc(-c2cc(-c3cccc(F)c3)n[nH]2)c(O)c1
- activation: 3.8% (inactive)

Structure (SMILES): COc1ccc(-c2cc(-c3ccc(C)cc3O)[nH]n2)cc1
- activation: -7.2% (inactive)

Structure (SMILES): Cc1ccc(NC(=O)c2ccc(C(=O)Nc3ccc(C)cc3C)nc2)c(C)c1
- activation: -1.6% (inactive)

Structure (SMILES): Nc1nc(Cl)cc(Nc2ccccc2F)n1
- activation: -0.9% (inactive)
